In data set [1] the target is T1, X-box-binding protein 1 (Rattus norvegicus) (UniProt Q9R1S4).
T1 sequence (whole entry): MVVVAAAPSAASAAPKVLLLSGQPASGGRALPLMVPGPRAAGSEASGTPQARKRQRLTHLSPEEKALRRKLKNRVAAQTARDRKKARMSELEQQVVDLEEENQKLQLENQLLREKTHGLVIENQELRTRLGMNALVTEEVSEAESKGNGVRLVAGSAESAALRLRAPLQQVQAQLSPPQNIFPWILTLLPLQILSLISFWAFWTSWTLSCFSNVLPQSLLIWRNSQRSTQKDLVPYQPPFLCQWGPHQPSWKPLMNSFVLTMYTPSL
Kind of data set: Transactivation of XBP1 in rat IEC-6 cells at 10 uM after 48 hrs by dual luciferase reporter gene assay relative to con2. The data set is classed as cell-based. In a few lines: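 XBP 1 transcriptional activation measured by dual luciferase reporter detection. Con 2 is the pGL3-basic vector control, and activation is expressed as a fold ratio against it. Con 1 serves as background contrast, and 8-oxodihydrocoptisine is the positive control. Compounds are tested at 10 μM.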

Data set [2] in a line: Cytotoxicity against rat IEC-6 cells assessed as cell survival at 10 uM after 72 hrs by MTT assay relative to control. The data set is classed as cell-based. The settings on record: read-out: Survival.

Activity calls are given as the source filed them. The calls are words filed in the database; no cut-off is given here.

In the case of `C/C1=C\CC[C@@]2(C)O[C@@H]2C[C@]2(C(C)C)CC[C@@](C)(O2)[C@H](O)CC1=O` (relative stereo), the fold change (FC) in data set [1] is 1.5. For the same compound, the viability at 72 h, 10 µM in data set [2] came to 87%.

On to `C/C1=C\CC[C@]2(C)O[C@H]2C[C@]2(C(C)C)CC[C@@](C)(O2)[C@H](O)CC1=O` (relative stereo), for which the outcome in data set [1] was Active. For the same compound, the viability at 72 h, 10 µM in data set [2] was found to be 87%.

For `C/C1=C/C[C@@H](O)[C@@]2(C)CC[C@@](C(C)C)(C[C@@H](O)[C@]3(C)CC[C@H]1O3)O2`, in data set [1], the fold change (FC) is 1.5. In data set [2], the viability at 72 h, 10 µM was 87%.

For `C/C1=C\CC[C@@]2(C)O[C@@H]2C[C@]2(C(C)C)CC[C@@](C)(O2)[C@H](O)CC1`, the result in data set [1] was Active. Also, the viability at 72 h, 10 µM in data set [2] is 87%.

In data set [1], `C/C1=C\[C@@H](O)C[C@@]2(C)O[C@@H]2C[C@]2(C(C)C)CC[C@@](C)(O2)[C@H](O)CC1=O` yielded a fold change (FC) of 2.5. Also, in data set [2], the viability at 72 h, 10 µM turned out to be 87%.

The compound `O=c1c2c3c(ccc2cc2n1CCc1cc4c(cc1-2)OCO4)OCO3` yielded a fold change (FC) in data set [1] of 2.2.

Take `C/C1=C\[C@@H](O)C[C@@]2(C)O[C@@H]2C[C@]2(C(C)C)CC[C@@](C)(O2)[C@H](O)CC1`: the result in data set [1] was Active. Further, in data set [2], the viability at 72 h, 10 µM worked out at 87%.

Turning to `CC(C)[C@@]12CC[C@@](C)(O1)[C@@H]1CC[C@@](C)(O1)[C@@H](O)C[C@@H]1O[C@@]1(C)[C@H](O)C2`, the outcome in data set [1] was Active. Also, in data set [2], the viability at 72 h, 10 µM was found to be 87%.

On to `CC(C)[C@@]12CC[C@@](C)(O1)[C@H](O)CC/C(C=O)=C/CC[C@@]1(C)O[C@@H]1C2`, for which, in data set [1], the fold change (FC) came to 1.6. The viability at 72 h, 10 µM in data set [2] came to 87%.

Regarding `C/C1=C\C[C@]2(C(C)C)CC[C@@](C)(O2)[C@@H]2CC[C@@](C)(O2)[C@@H](O)CC1=O` (relative stereo), in data set [1], the result was Active. Moreover, the viability at 72 h, 10 µM in data set [2] stood at 87%.

The values are drawn from ChEMBL document CHEMBL3632466, “Cembranoids from the Gum Resin of Boswellia carterii as Potential Antiulcerative Colitis Agents” (J Nat Prod, 2015).
